Activity calls are given as the source filed them. No cut-off for these calls is given here.

In experiment [1] the test system is Staphylococcus aureus. Kind of experiment: Potentiation of oxacillin induced antibacterial activity against Staphylococcus aureus MRSA252 assessed as oxacillin MIC at 8 uM measured after 16 to 20 hrs in presence of 2% NaCl by microdilution broth method (reference value: 256 mg/L). It counts as functional. (Dilution methods test growth across graded concentrations, often in twofold steps.)

Experiment [2] deals with Staphylococcus aureus. Kind of experiment: Potentiation of oxacillin induced antibacterial activity against Staphylococcus aureus Mu50 NRS1 assessed as oxacillin MIC at 16 uM measured after 16 to 20 hrs in presence of 2% NaCl by microdilution broth method (reference value: 256 mg/L). The experiment is classed as functional.
The subject of experiment [3] is Staphylococcus aureus. As to the kind of experiment: Potentiation of oxacillin induced antibacterial activity against methicillin susceptible Staphylococcus aureus ATCC29213 assessed as reduction in oxacillin MIC at 20 uM measured after 16 to 20 hrs in presence of 2% NaCl by microdilution broth method. It counts as functional. The essentials:
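Oxacillin MIC was measured against methicillin-susceptible strains with the adjuvant fixed at 20 μM. Potentiation was expressed as fold reduction of the oxacillin MIC relative to oxacillin alone.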

Experiment [4] concerns Staphylococcus aureus. Kind of experiment: Potentiation of oxacillin induced antibacterial activity against Staphylococcus aureus NRS119 assessed as oxacillin MIC at 16 uM measured after 16 to 20 hrs in presence of 2% NaCl by microdilution broth method (reference value: 256 mg/L). The experiment is classed as functional.
For experiment [5], the system named is Staphylococcus aureus. As to the kind of experiment: Potentiation of oxacillin induced antibacterial activity against Staphylococcus aureus MW2 NRS123 assessed as oxacillin MIC at 20 uM measured after 16 to 20 hrs in presence of 2% NaCl by microdilution broth method (reference value: 16 mg/L). It counts as functional.
Experiment [6] concerns Staphylococcus aureus. As to the kind of experiment: Potentiation of oxacillin induced antibacterial activity against Staphylococcus aureus USA100-NRS382 assessed as oxacillin MIC at 8 uM measured after 16 to 20 hrs in presence of 2% NaCl by microdilution broth method (reference value: 64 mg/L). The experiment is classed as functional.
Experiment [7] concerns Staphylococcus aureus. Kind of experiment: Potentiation of oxacillin induced antibacterial activity against Staphylococcus aureus NRS119 assessed as oxacillin MIC at 8 uM measured after 16 to 20 hrs in presence of 2% NaCl by microdilution broth method (reference value: 256 mg/L). The experiment is classed as functional.
Experiment [8] concerns Staphylococcus aureus. As to the kind of experiment: Potentiation of oxacillin induced antibacterial activity against Staphylococcus aureus MRSA252 assessed as oxacillin MIC at 16 uM measured after 16 to 20 hrs in presence of 2% NaCl by microdilution broth method (reference value: 256 mg/L). It counts as functional.
Experiment [9] relates to Staphylococcus aureus. Kind of experiment: Inhibition of recombinant full length N-terminal Stre-tagged Staphylococcus aureus NCTC8325 STK1 expressed in Escherichia coli BL21 star (DE3) assessed as decrease in phosphorylation at 100 uM using MBP as substrate measured after 20 mins [33P] gammaATP by SDS-PAGE.
The test system of experiment [10] is Staphylococcus aureus. Kind of experiment: Inhibition of recombinant […] N-terminal Stre-tagged Staphylococcus aureus NCTC8325 STK1 domain (1 to 348 residues) expressed in Escherichia coli BL21 star (DE3) assessed as decrease in phosphorylation at 100 uM using MBP as substrate measured after 20 mins in presence of [33P] gammaATP by SDS-PAGE.
In experiment [11] the test system is Staphylococcus aureus. Kind of experiment: Inhibition of N-terminal His-tagged Staphylococcus aureus capA1ct/B2 expressed in Escherichia coli BL21 star (DE3) assessed as decrease in phosphorylation at 100 uM using MBP as substrate measured after 20 mins in presence of [33P] gammaATP by SDS-PAGE.
The subject of experiment [12] is Staphylococcus aureus. As to the kind of experiment: Inhibition of C-terminal His-tagged Staphylococcus aureus NCTC8325 RsbW expressed in Escherichia coli BL21 star (DE3) assessed as decrease in phosphorylation at 100 uM using RsbV as substrate measured after 20 mins in presence of [33P] gammaATP by SDS-PAGE.
The subject of experiment [13] is Staphylococcus aureus. Kind of experiment: Synergistic antibacterial activity against methicillin resistant Staphylococcus aureus NRS70 assessed as fractional inhibitory concentration index in presence of oxacillin by checkerboard assay. It counts as functional. The essentials:
(§1)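 Checkerboard combinations of the adjuvant with oxacillin were tested against MRSA strains NRS1, NRS70 and NRS384. The fractional inhibitory concentration index (FICI) was derived from the combination MICs, and each interaction was classed as synergistic or indifferent (additive).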

Experiment [14] deals with Staphylococcus aureus. Kind of experiment: Synergistic antibacterial activity against methicillin resistant Staphylococcus aureus NRS384 assessed as fractional inhibitory concentration index in presence of oxacillin by checkerboard assay. It counts as functional. The essentials:
as §1

Experiment [15] relates to Staphylococcus aureus. As to the kind of experiment: Synergistic antibacterial activity against methicillin resistant Staphylococcus aureus Mu50 NRS1 assessed as fractional inhibitory concentration index in presence of oxacillin by checkerboard assay. The experiment is classed as functional. In outline: as §1
Experiment [16] deals with Staphylococcus aureus. As to the kind of experiment: Inhibition of N-terminal His-tagged Staphylococcus aureus NCTC8325 RsbV expressed in Escherichia coli BL21 star (DE3) assessed as decrease in phosphorylation at 100 uM measured after 20 mins in presence of [33P] gammaATP by SDS-PAGE.

Regarding `CS(=O)(=O)/C(C#N)=C/c1cc(-c2ccc(Cl)c(Cl)c2)ccc1F`, the MIC (commonly the lowest concentration that inhibits growth of the organism) with Staphylococcus aureus [1] stood at 256 µg/mL; in the experiment on Staphylococcus aureus [2] it was 16 µg/mL; in the experiment with Staphylococcus aureus [4], 0.5 µg/mL; with Staphylococcus aureus [5] it was 2 µg/mL; in the experiment on Staphylococcus aureus [6] it was 4 µg/mL; in the experiment with Staphylococcus aureus [7], 32 µg/mL. The MIC with Staphylococcus aureus [8] was 128 µg/mL. In the experiment on Staphylococcus aureus [3], the “fold change (FC)” value was 2 - 10.
As to `CS(=O)(=O)/C(C#N)=C/c1c(F)ccc(Cc2ccc(Cl)c(Cl)c2)c1F`, the MIC in the experiment with Staphylococcus aureus [1] is 256 µg/mL; in the experiment on Staphylococcus aureus [2] it was 4 µg/mL; in the experiment with Staphylococcus aureus [4], 1 µg/mL; in the experiment with Staphylococcus aureus [5] it was no more than 0.03 µg/mL; with Staphylococcus aureus [6], 1 µg/mL; in the experiment on Staphylococcus aureus [7], 4 µg/mL. Moreover, the MIC in the experiment with Staphylococcus aureus [8] came out at 256 µg/mL. The “fold change (FC)” value in the experiment on Staphylococcus aureus [3] is reported as 2 - 10.
Take `CS(=O)(=O)/C(C#N)=C/c1cc(Cc2ccc(Cl)c(Cl)c2)ccc1F`: the MIC was 256 µg/mL with Staphylococcus aureus [1]; 4 µg/mL in the experiment on Staphylococcus aureus [2]; 1 µg/mL in the experiment with Staphylococcus aureus [4]; no more than 0.03 µg/mL in the experiment on Staphylococcus aureus [5]; 1 µg/mL in the experiment on Staphylococcus aureus [6]; 0.5 µg/mL in the experiment on Staphylococcus aureus [7]. Further, the minimal inhibitory concentration (MIC) with Staphylococcus aureus [8] worked out at 256 µg/mL. For the same compound, in the experiment with Staphylococcus aureus [3], the “fold change (FC)” value is 2 - 10.
For the compound `CS(=O)(=O)/C(C#N)=C/c1cc(Cc2ccc(Cl)c(Cl)c2)ccc1OC(F)(F)F`, the MIC in the experiment with Staphylococcus aureus [1] is 2 µg/mL; in the experiment with Staphylococcus aureus [2] it was 0.12 µg/mL; with Staphylococcus aureus [4], 0.03 µg/mL; with Staphylococcus aureus [5], no more than 0.03 µg/mL; in the experiment on Staphylococcus aureus [6], 0.5 µg/mL; in the experiment on Staphylococcus aureus [7] it was 0.06 µg/mL. In addition, in the experiment on Staphylococcus aureus [8], the MIC was no more than 0.03 µg/mL. For the same compound, the inhibition result in the experiment with Staphylococcus aureus [9], in the experiment on Staphylococcus aureus [10], with Staphylococcus aureus [11], in the experiment on Staphylococcus aureus [12] and with Staphylococcus aureus [16] was “inactive” in each case. Besides, the “fractional inhibitory concentration index (FICI)” value stood at 0.28 in the experiment with Staphylococcus aureus [13], 0.38 in the experiment on Staphylococcus aureus [14] and 0.28 in the experiment on Staphylococcus aureus [15]. The “fold change (FC)” value in the experiment with Staphylococcus aureus [3] is given as 2 - 10.
Consider `N#C/C(=C\c1cc(Cc2ccc(Cl)c(Cl)c2)ccc1F)S(=O)(=O)c1ccccn1`, for which the MIC turned out to be 256 µg/mL in the experiment on Staphylococcus aureus [1]; 0.03 µg/mL with Staphylococcus aureus [2]; 0.5 µg/mL in the experiment with Staphylococcus aureus [4]; 0.25 µg/mL with Staphylococcus aureus [5]; 0.5 µg/mL in the experiment on Staphylococcus aureus [6]; 16 µg/mL in the experiment on Staphylococcus aureus [7]. The MIC in the experiment on Staphylococcus aureus [8] was 128 µg/mL. For the same compound, the “fold change (FC)” value in the experiment with Staphylococcus aureus [3] is listed as 2 - 10.
